Reference: ChEMBL document CHEMBL4261529, “Rational design and optimization of selenophenes with basic side chains as novel potent selective estrogen receptor modulators (SERMs) for breast cancer therapy” (Medchemcomm, 2017)
The source made the active and inactive calls. No cut-off for these calls is given here.

Tests used:
Homo sapiens = species: Homo sapiens; assay: Ratio of relative binding affinity for human ERalpha LBD to relative binding affinity to human ERbeta LBD
MCF7 [1] = assay: Antiproliferative activity against human MCF7 cells after 72 hrs by MTT assay; type: functional, cell-based; conditions: MCF7, 72 h
In short: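 MCF-7 (ATCC), kept in DMEM with 10% FBS, were treated in triplicate for 72 h. IC50 is the average of at least three independent experiments ± SD.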

Estrogen receptor [2] = target: T1, Estrogen receptor (Homo sapiens, UniProt P03372); assay: Antagonist activity at ERalpha (unknown origin) expressed in HEK293T cells assessed as inhibition of 17beta-estradiol stimulated transcriptional activity after 24 hrs by dual luciferase reporter gene assay; type: cell-based
T1 sequence (P03372 whole entry): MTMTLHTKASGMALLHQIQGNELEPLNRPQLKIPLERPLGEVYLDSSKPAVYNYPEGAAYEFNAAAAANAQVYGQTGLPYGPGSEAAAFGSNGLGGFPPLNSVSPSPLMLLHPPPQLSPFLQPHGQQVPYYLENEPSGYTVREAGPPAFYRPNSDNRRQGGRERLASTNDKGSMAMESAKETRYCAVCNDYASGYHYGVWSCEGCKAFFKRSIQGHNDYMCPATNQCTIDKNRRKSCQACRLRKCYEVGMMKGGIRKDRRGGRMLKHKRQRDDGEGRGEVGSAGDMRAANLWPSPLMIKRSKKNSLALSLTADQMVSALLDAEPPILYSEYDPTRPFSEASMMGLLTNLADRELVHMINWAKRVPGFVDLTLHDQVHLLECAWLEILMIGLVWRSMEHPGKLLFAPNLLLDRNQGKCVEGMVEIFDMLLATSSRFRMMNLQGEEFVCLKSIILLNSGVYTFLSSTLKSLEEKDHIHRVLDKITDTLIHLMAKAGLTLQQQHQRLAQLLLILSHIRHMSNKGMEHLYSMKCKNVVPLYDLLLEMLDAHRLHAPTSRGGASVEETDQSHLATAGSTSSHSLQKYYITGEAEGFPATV

[3] = target: T2, Estrogen receptor (Homo sapiens) (UniProt P03372); assay: Binding affinity to human ERalpha LBD expressed in Escherichia coli BL21(DE3) after 2 hrs by fluorescence tracer coumestrol based competitive fluorometric binding assay relative to 17beta-estradiol
T2 sequence (whole entry): T1 sequence (P03372 whole entry)

Estrogen receptor beta [4] = target: T3, Estrogen receptor beta (Homo sapiens, UniProt Q92731); assay: Antagonist activity at ERbeta (unknown origin) expressed in HEK293T cells assessed as inhibition of 17beta-estradiol stimulated transcriptional activity after 24 hrs by dual luciferase reporter gene assay relative to 17beta-estradiol; type: cell-based
T3 sequence (Q92731 whole entry): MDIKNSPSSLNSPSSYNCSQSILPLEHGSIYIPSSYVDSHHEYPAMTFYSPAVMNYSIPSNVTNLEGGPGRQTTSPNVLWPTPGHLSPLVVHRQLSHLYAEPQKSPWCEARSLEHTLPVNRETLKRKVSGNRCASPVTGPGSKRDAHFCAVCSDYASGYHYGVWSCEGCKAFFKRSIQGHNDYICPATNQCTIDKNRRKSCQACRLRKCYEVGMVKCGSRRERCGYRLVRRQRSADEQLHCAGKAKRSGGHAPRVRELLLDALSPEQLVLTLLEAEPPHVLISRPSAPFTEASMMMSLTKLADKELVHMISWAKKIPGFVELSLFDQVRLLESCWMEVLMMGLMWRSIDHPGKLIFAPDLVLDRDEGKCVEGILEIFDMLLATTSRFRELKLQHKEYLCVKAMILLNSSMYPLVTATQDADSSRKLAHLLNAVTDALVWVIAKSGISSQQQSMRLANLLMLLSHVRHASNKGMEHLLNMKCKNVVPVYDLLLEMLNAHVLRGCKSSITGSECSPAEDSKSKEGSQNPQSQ
In short: (§1)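 ERβ expression vector (100 ng) plus 300 ng 3×ERE-luciferase reporter, calcium phosphate transfection into HEK293T cells plated in phenol red-free DMEM with 10% FBS. Next day, treated in triplicate with increasing doses (up to 10–5 M). For antagonist mode, 10 nM estradiol was co-added. Luciferase read 24 h later.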

Estrogen receptor beta [5] = target: T3, Estrogen receptor beta; assay: Binding affinity to human ERbeta LBD expressed in Escherichia coli BL21(DE3) after 2 hrs by fluorescence tracer coumestrol based competitive fluorometric binding assay relative to 17beta-estradiol
Estrogen receptor beta [6] = target: T3, Estrogen receptor beta; assay: Antagonist activity at ERbeta (unknown origin) expressed in HEK293T cells assessed as inhibition of 17beta-estradiol stimulated transcriptional activity after 24 hrs by dual luciferase reporter gene assay; type: cell-based
In short: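 HEK293T cells kept in DMEM with 10% FBS, plated in phenol red-free DMEM/10% FBS. Calcium phosphate co-transfection with 300 ng 3×ERE-luciferase reporter and 100 ng ERβ expression vector. Next day, cells stimulated with 10 nM estradiol plus increasing compound doses (up to 10–5 M), in triplicate. Luciferase read after 24 h.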

Estrogen receptor [7] = target: T1, Estrogen receptor; assay: Agonist activity at ERalpha (unknown origin) expressed in HEK293T cells assessed as transcriptional activity after 24 hrs by dual luciferase reporter gene assay; type: cell-based
Estrogen receptor beta [8] = target: T3, Estrogen receptor beta; assay: Agonist activity at ERbeta (unknown origin) expressed in HEK293T cells assessed as transcriptional activity after 24 hrs by dual luciferase reporter gene assay relative to 17beta-estradiol; type: cell-based; in short: as §1
Estrogen receptor beta [9] = target: T3, Estrogen receptor beta; assay: Agonist activity at ERbeta (unknown origin) expressed in HEK293T cells assessed as transcriptional activity after 24 hrs by dual luciferase reporter gene assay; type: cell-based; in short: as §1
MCF7 [10] = assay: Antiproliferative activity against human MCF7 cells at 50 uM after 5 days in presence of 10 nM 17beta-estradiol by MTT assay; type: functional, cell-based
In short: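 MCF-7 cells were given 50 μM compound with or without 10 nM E2 and cultured 5 days. Viability was expressed relative to untreated cells set at 100%. Mean of three separate experiments ± range.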

SMILES	Ratio (Homo sapiens)	IC50 (MCF7 [1])	IC50 (Estrogen receptor [2])	RBA [3]	Efficacy (Estrogen receptor beta [4])	RBA (Estrogen receptor beta [5])	IC50 (Estrogen receptor beta [6])	EC50 (Estrogen receptor [7])	Efficacy (Estrogen receptor beta [8])	EC50 (Estrogen receptor beta [9])	Activity (MCF7 [10])
Oc1ccc(-c2c[se]cc2-c2ccc(OCCN3CCCCC3)cc2Cl)c(Cl)c1	0.29	14100 nM	413 nM	5.38%	37.7%	18.4%	331 nM				
Oc1ccc(-c2ccc(-c3ccc(OCCN4CCCCC4)cc3F)[se]2)c(F)c1	10.9	> 100000 nM		6.89%	75.4%	0.63%	1940 nM	204 nM			
Oc1ccc(-c2c[se]cc2-c2ccc(O)c(F)c2)cc1F				0.58%		1.56%					
Oc1ccc(-c2ccc(-c3ccc(OCCN4CCCCC4)cc3Cl)[se]2)c(Cl)c1		> 100000 nM		< 0.1%	24.9%	< 0.1%	2960 nM	911 nM			
Oc1ccc(-c2c[se]cc2-c2ccc(OCCN3CCCCC3)c(F)c2)cc1F	0.32	15600 nM	69 nM	4.82%	45%	15.3%	540 nM				
Oc1ccc(-c2ccc(-c3ccc(O)cc3)[se]2)cc1				0.61%		2.87%					
Cc1cc(O)ccc1-c1ccc(-c2ccc(OCCN3CCCCC3)cc2C)[se]1	< 0.1	25300 nM	41 nM	< 0.1%	78.3%	0.62%	1240 nM	2370 nM			
Cc1cc(O)ccc1-c1c[se]cc1-c1ccc(O)cc1C				0.27%		6.7%					
Cc1cc(-c2c[se]cc2-c2ccc(OCCN3CCCCC3)c(C)c2)ccc1O		> 100000 nM		< 0.1%	30.3%	< 0.1%	415 nM	721 nM			
Oc1ccc(-c2ccc(-c3ccc(OCCN4CCCC4)cc3F)[se]2)c(F)c1	> 10	> 100000 nM		0.76%	92.1%	< 0.1%	1120 nM	136 nM			
Cc1cc(O)ccc1-c1ccc(-c2ccc(OCCN3CCCC3)cc2C)[se]1	3.37	53800 nM	874 nM	1.96%	4.6%	0.58%	146 nM		72.3%	240 nM	
Oc1ccc(-c2ccc(-c3ccc(OCCN4CCCC4)cc3)[se]2)cc1	12.2	5770 nM	1210 nM	12.4%	83.9%	1.02%	1270 nM	219 nM			inactive
Oc1ccc(-c2ccc(-c3ccc(OCCN4CCCC4)cc3Cl)[se]2)c(Cl)c1	0.19	7810 nM	415 nM	4.59%	49.4%	23.6%	299 nM				
Oc1ccc(-c2ccc(-c3ccc(O)cc3F)[se]2)c(F)c1				5.9%		24.3%					
Cc1cc(O)ccc1-c1cc(-c2ccc(OCCN3CCCC3)cc2)c(-c2ccc(O)cc2C)[se]1	4.06	7050 nM	13 nM	13.8%	170%	3.4%	16 nM				
Cc1cc(-c2c[se]cc2-c2ccc(OCCN3CCCC3)c(C)c2)ccc1O	0.34	12800 nM	836 nM	2.03%	34.1%	5.92%	5 nM	116 nM	20.8%		
Cc1cc(O)ccc1-c1ccc(-c2ccc(O)cc2C)[se]1				5.6%		11.1%					
Oc1ccc(-c2cc(-c3ccc(OCCN4CCCCC4)cc3)c(-c3ccc(O)cc3)[se]2)cc1	> 10	7040 nM	779 nM	4.59%	33.8%	< 0.1%	5390 nM	1830 nM			
Oc1ccc(-c2ccc(-c3ccc(O)cc3Cl)[se]2)c(Cl)c1	0.48			6.11%		12.7%					
Oc1ccc(-c2cc(-c3ccc(OCCN4CCCC4)cc3)c(-c3ccc(O)cc3)[se]2)cc1	0.18	4950 nM	974 nM	3.14%	49.2%	16.7%	475 nM				inactive
Oc1ccc(-c2c[se]cc2-c2ccc(O)cc2)cc1				0.32%		2.01%					
Oc1ccc(-c2c[se]cc2-c2ccc(OCCN3CCCC3)cc2Cl)c(Cl)c1	< 0.1	10900 nM	769 nM	< 0.1%	68.1%	23.3%	1160 nM				
Oc1ccc(-c2c[se]cc2-c2ccc(OCCN3CCCCC3)cc2)cc1	3.3	8130 nM	1590 nM	7.58%	22.8%	2.35%	451 nM		53.5%	1150 nM	inactive
Oc1ccc(-c2c[se]cc2-c2ccc(OCCN3CCCC3)cc2)cc1	0.35	> 100000 nM		2.06%	46.7%	5.92%	102 nM	1000 nM			
Cc1cc(-c2c[se]cc2-c2ccc(O)c(C)c2)ccc1O				0.71%		0.62%					
Cc1cc(O)ccc1-c1c[se]cc1-c1ccc(OCCN2CCCCC2)cc1C	0.05	15800 nM	237 nM	0.56%	43.4%	10.2%	1340 nM	158 nM			
Cc1cc(O)ccc1-c1c[se]cc1-c1ccc(OCCN2CCCC2)cc1C	3.6	16600 nM	179 nM	1.65%	66.7%	0.46%	43 nM				
